Data published in the M2OR odorant receptor database.

Legend:
Settings in all cases: stereoisomer not certain
[1] = target: T1, UniProt Q8VGU3
T1 sequence (whole entry): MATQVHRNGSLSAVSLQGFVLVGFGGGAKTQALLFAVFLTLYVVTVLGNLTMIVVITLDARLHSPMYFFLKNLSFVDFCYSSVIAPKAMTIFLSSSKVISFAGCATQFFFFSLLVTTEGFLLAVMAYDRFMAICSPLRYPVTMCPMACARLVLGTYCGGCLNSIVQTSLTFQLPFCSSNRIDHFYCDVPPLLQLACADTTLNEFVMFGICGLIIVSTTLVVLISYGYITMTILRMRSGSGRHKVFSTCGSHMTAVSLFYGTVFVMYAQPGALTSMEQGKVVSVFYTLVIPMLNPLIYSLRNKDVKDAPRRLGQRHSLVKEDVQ
Method in brief: (§1)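 Transient luciferase assays in mammalian cell lines were common, though methods varied by source. The values come from published papers and their supplementary material, with extra details from the original authors when needed. Responsive refers to a measured signal the original authors judged statistically different from baseline, and non-responsive (inactive) to the remainder.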

[2] = target: T2, UniProt Q8VGV7
T2 sequence (whole entry): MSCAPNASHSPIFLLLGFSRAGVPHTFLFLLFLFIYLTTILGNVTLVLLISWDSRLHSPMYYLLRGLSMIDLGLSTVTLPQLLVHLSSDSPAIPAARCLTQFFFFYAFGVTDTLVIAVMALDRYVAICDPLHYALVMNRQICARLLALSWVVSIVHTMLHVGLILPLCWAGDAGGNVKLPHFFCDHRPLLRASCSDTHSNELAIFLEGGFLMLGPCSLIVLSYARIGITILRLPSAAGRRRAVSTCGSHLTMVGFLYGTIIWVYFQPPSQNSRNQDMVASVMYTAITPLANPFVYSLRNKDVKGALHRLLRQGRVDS
Method in brief: as §1

[3] = target: T3, UniProt Q8VGX3
T3 sequence (whole entry): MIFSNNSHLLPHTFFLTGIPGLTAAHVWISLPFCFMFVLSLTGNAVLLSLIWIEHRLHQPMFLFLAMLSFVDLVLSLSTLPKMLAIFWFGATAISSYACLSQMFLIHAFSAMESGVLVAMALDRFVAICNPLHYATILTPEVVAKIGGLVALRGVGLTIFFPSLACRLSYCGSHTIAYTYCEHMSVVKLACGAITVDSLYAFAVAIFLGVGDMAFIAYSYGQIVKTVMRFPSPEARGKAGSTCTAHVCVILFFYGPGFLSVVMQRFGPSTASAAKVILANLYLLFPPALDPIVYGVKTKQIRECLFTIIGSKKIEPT
Method in brief: as §1

[4] = target: T4, UniProt Q8VGX5
T4 sequence (whole entry): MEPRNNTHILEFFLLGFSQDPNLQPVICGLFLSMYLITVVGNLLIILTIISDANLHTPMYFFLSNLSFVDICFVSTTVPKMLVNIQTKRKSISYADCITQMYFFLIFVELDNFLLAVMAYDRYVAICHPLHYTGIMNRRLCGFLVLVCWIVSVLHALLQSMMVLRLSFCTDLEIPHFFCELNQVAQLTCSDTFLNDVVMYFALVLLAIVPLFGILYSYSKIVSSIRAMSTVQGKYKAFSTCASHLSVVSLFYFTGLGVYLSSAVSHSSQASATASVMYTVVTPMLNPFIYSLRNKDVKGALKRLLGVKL
Method in brief: as §1

Measured: odorant receptor agonist call;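 also: active if original authors judged signal statistically different from baseline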

CCCCCC(=Cc1ccccc1)C(OC)OC
inactive: all assays above

O=C([O-])CCCCCCC(=O)[O-].[H+].[H+]
inactive: all assays above

C=CC(=C)CCC=C(C)C
inactive: all assays above

C=C1C2CCC(C2)C1(C)C (centres undefined)
inactive: all assays above

CCCCCCCOC(=O)C(C)C
inactive: all assays above

CCCCCC=CCCC=O
inactive: all assays above

OCCCCCCCCCO
inactive: all assays above

c1ccc2ncccc2c1
active: [4]
inactive: all other assays above

Cc1c(C)c(C)c(C=O)c(C)c1C
inactive: all assays above

CCCCCCC(C=O)=Cc1ccccc1
inactive: all assays above

CCCCCOC(=O)CC
inactive: all assays above
